ChEMBL document CHEMBL4715736, “Identification of anticancer agents based on the thieno[2,3-b]pyridine and 1H-pyrazole molecular scaffolds” (2016)

test system: SR; assay: Growth inhibition of human SR cells assessed as cell growth at 0.01 uM incubated for 48 hrs by sulforhodamine B assay relative to control; assay type: functional; settings: read-out: Activity

SMILES | growth at 0.01 µM [%]
CN1CCc2nc3sc(C(N)=O)c(N)c3c(-c3cccs3)c2C1 | 97

test system: HOP-92; assay: Growth inhibition of human HOP-92 cells assessed as cell growth at 0.01 uM incubated for 48 hrs by sulforhodamine B assay relative to control; assay type: functional; settings: read-out: Activity

SMILES | growth at 0.01 µM [%]
CN1CCc2nc3sc(C(N)=O)c(N)c3c(-c3cccs3)c2C1 | 127

test system: NCI-H23; assay: Growth inhibition of human NCI-H23 cells assessed as cell growth at 0.01 uM incubated for 48 hrs by sulforhodamine B assay relative to control; assay type: functional; settings: read-out: Activity

SMILES | growth at 0.01 µM [%]
CN1CCc2nc3sc(C(N)=O)c(N)c3c(-c3cccs3)c2C1 | 97

test system: HCT-116; assay: Growth inhibition of human HCT-116 cells assessed as cell growth at 0.01 uM incubated for 48 hrs by sulforhodamine B assay relative to control; assay type: functional; settings: read-out: Activity

SMILES | growth at 0.01 µM [%]
CN1CCc2nc3sc(C(N)=O)c(N)c3c(-c3cccs3)c2C1 | 100

test system: A498; assay: Growth inhibition of human A498 cells assessed as cell growth at 0.01 uM incubated for 48 hrs by sulforhodamine B assay relative to control; assay type: functional; settings: read-out: Activity
Method in brief: (§1)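 NCI Developmental Therapeutics Program NCI60 panel. Compounds that were active in the 10 µM one-dose screen went on to dose–response testing. Growth at each concentration is expressed relative to untreated control (100%). GI50 (concentration giving 50% of maximal inhibition of proliferation) and TGI (concentration giving total growth inhibition) were derived from the curves.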

SMILES | growth at 0.01 µM [%]
CN1CCc2nc3sc(C(N)=O)c(N)c3c(-c3cccs3)c2C1 | 97

test system: SR; assay: Growth inhibition of human SR cells assessed as cell growth at 0.1 uM incubated for 48 hrs by sulforhodamine B assay relative to control; assay type: functional; settings: read-out: Activity

SMILES | growth at 0.1 µM [%]
CN1CCc2nc3sc(C(N)=O)c(N)c3c(-c3cccs3)c2C1 | 96

test system: TK-10; assay: Growth inhibition of human TK-10 cells assessed as cell growth at 0.1 uM incubated for 48 hrs by sulforhodamine B assay relative to control; assay type: functional; settings: read-out: Activity

SMILES | growth at 0.1 µM [%]
CN1CCc2nc3sc(C(N)=O)c(N)c3c(-c3cccs3)c2C1 | 99

test system: UO-31; assay: Growth inhibition of human UO-31 cells assessed as cell growth at 0.1 uM incubated for 48 hrs by sulforhodamine B assay relative to control; assay type: functional; settings: read-out: Activity

SMILES | growth at 0.1 µM [%]
CN1CCc2nc3sc(C(N)=O)c(N)c3c(-c3cccs3)c2C1 | 102

test system: A549; assay: Growth inhibition of human A549/ATCC cells assessed as cell growth at 1 uM incubated for 48 hrs by sulforhodamine B assay relative to control; assay type: functional; settings: read-out: Activity; method in brief: as §1

SMILES | growth at 1 µM [%]
CN1CCc2nc3sc(C(N)=O)c(N)c3c(-c3cccs3)c2C1 | 91

test system: NCI-H23; assay: Growth inhibition of human NCI-H23 cells assessed as cell growth at 1 uM incubated for 48 hrs by sulforhodamine B assay relative to control; assay type: functional; settings: read-out: Activity

SMILES | growth at 1 µM [%]
CN1CCc2nc3sc(C(N)=O)c(N)c3c(-c3cccs3)c2C1 | 89

test system: NCI-H322M; assay: Growth inhibition of human NCI-H322M cells assessed as cell growth at 1 uM incubated for 48 hrs by sulforhodamine B assay relative to control; assay type: functional; settings: read-out: Activity

SMILES | growth at 1 µM [%]
CN1CCc2nc3sc(C(N)=O)c(N)c3c(-c3cccs3)c2C1 | 99

test system: NCI-H460; assay: Growth inhibition of human NCI-H460 cells assessed as cell growth at 1 uM incubated for 48 hrs by sulforhodamine B assay relative to control; assay type: functional; settings: read-out: Activity

SMILES | growth at 1 µM [%]
CN1CCc2nc3sc(C(N)=O)c(N)c3c(-c3cccs3)c2C1 | 108

test system: 786-0; assay: Growth inhibition of human 786-0 cells assessed as cell growth at 1 uM incubated for 48 hrs by sulforhodamine B assay relative to control; assay type: functional; settings: read-out: Activity; method in brief: as §1

SMILES | growth at 1 µM [%]
CN1CCc2nc3sc(C(N)=O)c(N)c3c(-c3cccs3)c2C1 | 107

test system: CAKI-1; assay: Growth inhibition of human CAKI-1 cells assessed as cell growth at 1 uM incubated for 48 hrs by sulforhodamine B assay relative to control; assay type: functional; settings: read-out: Activity; method in brief: as §1

SMILES | growth at 1 µM [%]
CN1CCc2nc3sc(C(N)=O)c(N)c3c(-c3cccs3)c2C1 | 82

test system: PC-3; assay: Growth inhibition of human PC-3 cells assessed as cell growth at 1 uM incubated for 48 hrs by sulforhodamine B assay relative to control; assay type: functional; settings: read-out: Activity

SMILES | growth at 1 µM [%]
CN1CCc2nc3sc(C(N)=O)c(N)c3c(-c3cccs3)c2C1 | 106

test system: CCRF-CEM; assay: Growth inhibition of human CCRF-CEM cells assessed as cell growth at 100 uM incubated for 48 hrs by sulforhodamine B assay relative to control; assay type: functional; settings: read-out: Activity; method in brief: as §1

SMILES | growth at 100 µM [%]
CN1CCc2nc3sc(C(N)=O)c(N)c3c(-c3cccs3)c2C1 | 7

test system: NCI-H23; assay: Growth inhibition of human NCI-H23 cells assessed as cell growth at 100 uM incubated for 48 hrs by sulforhodamine B assay relative to control; assay type: functional; settings: read-out: Activity

SMILES | growth at 100 µM [%]
CN1CCc2nc3sc(C(N)=O)c(N)c3c(-c3cccs3)c2C1 | -30

test system: NCI-H322M; assay: Growth inhibition of human NCI-H322M cells assessed as cell growth at 100 uM incubated for 48 hrs by sulforhodamine B assay relative to control; assay type: functional; settings: read-out: Activity

SMILES | growth at 100 µM [%]
CN1CCc2nc3sc(C(N)=O)c(N)c3c(-c3cccs3)c2C1 | -1

test system: NCI-H522; assay: Growth inhibition of human NCI-H522 cells assessed as cell growth at 100 uM incubated for 48 hrs by sulforhodamine B assay relative to control; assay type: functional; settings: read-out: Activity

SMILES | growth at 100 µM [%]
CN1CCc2nc3sc(C(N)=O)c(N)c3c(-c3cccs3)c2C1 | -26

test system: HT-29; assay: Growth inhibition of human HT-29 cells assessed as cell growth at 100 uM incubated for 48 hrs by sulforhodamine B assay relative to control; assay type: functional; settings: read-out: Activity

SMILES | growth at 100 µM [%]
CN1CCc2nc3sc(C(N)=O)c(N)c3c(-c3cccs3)c2C1 | -1

test system: SNB-75; assay: Growth inhibition of human SNB-75 cells assessed as cell growth at 100 uM incubated for 48 hrs by sulforhodamine B assay relative to control; assay type: functional; settings: read-out: Activity

SMILES | growth at 100 µM [%]
CN1CCc2nc3sc(C(N)=O)c(N)c3c(-c3cccs3)c2C1 | -40

test system: UACC-257; assay: Growth inhibition of human UACC-257 cells assessed as cell growth at 100 uM incubated for 48 hrs by sulforhodamine B assay relative to control; assay type: functional; settings: read-out: Activity

SMILES | growth at 100 µM [%]
CN1CCc2nc3sc(C(N)=O)c(N)c3c(-c3cccs3)c2C1 | 3

test system: UACC-62; assay: Growth inhibition of human UACC-62 cells assessed as cell growth at 100 uM incubated for 48 hrs by sulforhodamine B assay relative to control; assay type: functional; settings: read-out: Activity

SMILES | growth at 100 µM [%]
CN1CCc2nc3sc(C(N)=O)c(N)c3c(-c3cccs3)c2C1 | -55

test system: BT-549; assay: Growth inhibition of human BT-549 cells assessed as cell growth at 100 uM incubated for 48 hrs by sulforhodamine B assay relative to control; assay type: functional; settings: read-out: Activity

SMILES | growth at 100 µM [%]
CN1CCc2nc3sc(C(N)=O)c(N)c3c(-c3cccs3)c2C1 | -8

test system: MDA-MB-468; assay: Growth inhibition of human MDA-MB-468 cells assessed as cell growth at 100 uM incubated for 48 hrs by sulforhodamine B assay relative to control; assay type: functional; settings: read-out: Activity

SMILES | growth at 100 µM [%]
CN1CCc2nc3sc(C(N)=O)c(N)c3c(-c3cccs3)c2C1 | -59

test system: HOP-62; assay: Growth inhibition of human HOP-62 cells incubated for 48 hrs by sulforhodamine B assay; assay type: functional; settings: not given
Method in brief: (§2)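 NCI60 panel at the NCI Developmental Therapeutics Program. Only compounds active in the 10 µM screen went to dose-response testing. GI50, the concentration giving 50% of maximal inhibition of proliferation, and TGI, the concentration giving total growth inhibition, were derived from the dose-response curves.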

SMILES | GI50 [µM] | LC50 [µM] | TGI [µM]
CN1CCc2nc3sc(C(N)=O)c(N)c3c(-c3cccs3)c2C1 | 3.27 | > 100 | > 100

test system: NCI-H322M; assay: Growth inhibition of human NCI-H322M cells incubated for 48 hrs by sulforhodamine B assay; assay type: functional; settings: not given; method in brief: as §2

SMILES | GI50 [µM] | TGI [µM]
CN1CCc2nc3sc(C(N)=O)c(N)c3c(-c3cccs3)c2C1 | 3.85 | 88.5

same assay, conditions: read-out: LC50 (the source's name)

SMILES | CC50 [µM]
CN1CCc2nc3sc(C(N)=O)c(N)c3c(-c3cccs3)c2C1 | > 100

test system: KM12; assay: Growth inhibition of human KM12 cells incubated for 48 hrs by sulforhodamine B assay; assay type: functional; settings: not given; method in brief: as §2

SMILES | GI50 [µM] | LC50 [µM] | TGI [µM]
CN1CCc2nc3sc(C(N)=O)c(N)c3c(-c3cccs3)c2C1 | 2.7 | > 100 | > 100

test system: SF-295; assay: Growth inhibition of human SF-295 cells incubated for 48 hrs by sulforhodamine B assay; assay type: functional; settings: not given
Method in brief: (§3)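 NCI DTP 60-line human tumour panel. Dose-response curves were run only for ligands active in the initial 10 µM screen. GI50 (concentration giving 50% of maximal inhibition of proliferation) and TGI (concentration giving total growth inhibition) were derived from these curves.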

SMILES | GI50 [µM] | LC50 (concentration killing 50% of cells) [µM] | TGI [µM]
CN1CCc2nc3sc(C(N)=O)c(N)c3c(-c3cccs3)c2C1 | 3.61 | > 100 | > 100

test system: LOX IMVI; assay: Growth inhibition of human LOX IMVI cells incubated for 48 hrs by sulforhodamine B assay; assay type: functional; settings: not given; method in brief: as §2

SMILES | GI50 [µM] | LC50 [µM] | TGI [µM]
CN1CCc2nc3sc(C(N)=O)c(N)c3c(-c3cccs3)c2C1 | 1.27 | > 100 | > 100

test system: UACC-257; assay: Growth inhibition of human UACC-257 cells incubated for 48 hrs by sulforhodamine B assay; assay type: functional; settings: not given; method in brief: as §3

SMILES | GI50 [µM] | LC50 (concentration killing 50% of cells) [µM] | TGI [µM]
CN1CCc2nc3sc(C(N)=O)c(N)c3c(-c3cccs3)c2C1 | 4 | > 100 | > 100

test system: SN12C; assay: Growth inhibition of human SN12C cells incubated for 48 hrs by sulforhodamine B assay; assay type: functional; settings: not given; method in brief: as §3

SMILES | GI50 [µM] | TGI [µM]
CN1CCc2nc3sc(C(N)=O)c(N)c3c(-c3cccs3)c2C1 | 2.69 | > 100

same assay, conditions: read-out: LC50 (the source's name)

SMILES | CC50 [µM]
CN1CCc2nc3sc(C(N)=O)c(N)c3c(-c3cccs3)c2C1 | > 100

test system: MDA-MB-231; assay: Growth inhibition of human MDA-MB-231 cells incubated for 48 hrs by sulforhodamine B assay; assay type: functional; settings: not given; method in brief: as §2

SMILES | GI50 [µM] | TGI [µM]
CN1CCc2nc3sc(C(N)=O)c(N)c3c(-c3cccs3)c2C1 | 4.77 | > 100

same assay, conditions: read-out: LC50 (the source's name)

SMILES | CC50 [µM]
CN1CCc2nc3sc(C(N)=O)c(N)c3c(-c3cccs3)c2C1 | > 100

test system: Hs-578T; assay: Growth inhibition of human Hs-578T cells incubated for 48 hrs by sulforhodamine B assay; assay type: functional; settings: not given; method in brief: as §2

SMILES | GI50 [µM] | TGI [µM]
CN1CCc2nc3sc(C(N)=O)c(N)c3c(-c3cccs3)c2C1 | 3.07 | 21.7

same assay, conditions: read-out: LC50 (the source's name)

SMILES | CC50 [µM]
CN1CCc2nc3sc(C(N)=O)c(N)c3c(-c3cccs3)c2C1 | > 100
